Consider one compound from ChEMBL document CHEMBL5230168, “Design, synthesis, and biological evaluation of new arjunolic acid derivatives as anticancer agents” (RSC Med Chem, 2023).

For series [1], the system named is PANC-1. In words: Synergistic cytotoxicity against human PANC-1 cells assessed as combination index at 0.24 uM incubated for 72 hrs in the presence of 12 uM gemcitabine by MTT assay. Format: functional. On the technique in general: Tetrazolium dyes change colour on reduction, which living cells bring about.
The next series has as its system HT-29. In words: Cytotoxicity against human HT-29 cells assessed as inhibition of cell growth incubated for 72 hrs by MTT assay. Format: functional, cell-based. The following applies: HT-29, 72 h. In short, it runs like this: (§1)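 Cells seeded per well (HT-29 4500, PANC-1 4000, SK-MEL-28 3200, A375 1200, A549 2500, H2170 and BJ 10 000) and left 24 h. They were then exposed to increasing concentrations for 72 h and incubated 1 h with MTT 0.5 mg mL−1. Formazan was dissolved in DMSO and absorbance read at 550 nm. IC50 from three independent experiments. Final DMSO ≤0.5%.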

A further series relates to A-375. In words: Cytotoxicity against human A-375 cells assessed as inhibition of cell growth incubated for 72 hrs by MTT assay. Format: functional, cell-based. The following applies: A-375, 72 h. In short, it runs like this: as §1
The test system of a further series is SK-MEL-28. In words: Cytotoxicity against human SK-MEL-28 cells assessed as inhibition of cell growth incubated for 72 hrs by MTT assay. Format: functional, cell-based. The following applies: SK-MEL-28, 72 h. In short, it runs like this:
as §1

The subject of another series is A549. As to the kind of experiment: Cytotoxicity against human A549 cells assessed as inhibition of cell growth incubated for 72 hrs by MTT assay. Format: functional, cell-based. The settings on record: A549, 72 h. In outline: as §1
Series [2] can be described thus: Cytotoxicity against human BJ cells assessed as inhibition of cell growth incubated for 72 hrs by MTT assay. Format: toxicity, cell-based. In outline: as §1
Series [3] deals with PANC-1. In words: Induction of apoptosis in human PANC-1 cells assessed as late apoptotic cells at […] incubated for 24 hrs by Annexin V-FITC/PI staining based flow cytometric analysis (reference value: 1.1%). Format: functional. In outline: (§2)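 PANC-1 seeded at 2 × 10^5 cells/well, grown 24 h, then treated 24 h. PI added just before flow cytometry. Quadrant percentages given as mean ± SD of three experiments. Untreated control.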
A general note: Flow cytometry measures light scatter and fluorescence of single cells or particles in a stream.

The test system of series [4] is PANC-1. As to the kind of experiment: Induction of apoptosis in human PANC-1 cells assessed as viable cells at 0.94 uM incubated for 24 hrs by Annexin V-FITC/PI staining based flow cytometric analysis (reference value: 89.8%). Format: functional. The settings on record: read-out: Activity. In outline:
as §2

Series [5] deals with PANC-1. As to the kind of experiment: Induction of apoptosis in human PANC-1 cells assessed as late apoptotic cells at 0.94 uM incubated for 24 hrs by Annexin V-FITC/PI staining based flow cytometric analysis (reference value: 1.1%). The format is functional. In outline: as §2
For series [6], the system named is PANC-1. As to the kind of experiment: Induction of apoptosis in human PANC-1 cells assessed as viable cells at 1.88 uM incubated for 24 hrs by Annexin V-FITC/PI staining based flow cytometric analysis (reference value: 89.8%). The format is functional. The settings on record: read-out: Activity. In outline: as §2
In series [7] the test system is PANC-1. As to the kind of experiment: Induction of apoptosis in human PANC-1 cells assessed as early apoptotic cells at 1.88 uM incubated for 24 hrs by Annexin V-FITC/PI staining based flow cytometric analysis (reference value: 5.2%). The format is functional. In outline: as §2
The subject of series [8] is PANC-1. In words: Induction of apoptosis in human PANC-1 cells assessed as viable cells at 2.82 uM incubated for 24 hrs by Annexin V-FITC/PI staining based flow cytometric analysis (reference value: 89.8%). Format: functional. The following applies: read-out: Activity. In outline: as §2
The test system of series [9] is PANC-1. In words: Induction of apoptosis in human PANC-1 cells assessed as chromatin condensation at 0.47 to 2.82 uM incubated for 24 hrs by Hoechst 33342 staining based fluorescence microscopic analysis. The following applies: dose 0.47-2.82 µM. Format: functional, cell-based. In short, it runs like this: (§3)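 PANC-1 at 6500 cells/well, pre-incubated 24 h, then treated for 24 h. Washed with PBS and stained with Hoechst 33342 (1 μg mL−1 in PBS) 10 min at 37 °C in the dark. Nuclear morphology imaged by high-content fluorescence microscopy with a DAPI filter. Untreated cells as control.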

The subject of series [10] is PANC-1. As to the kind of experiment: Induction of apoptosis in human PANC-1 cells assessed as appearance of apoptotic bodies at 0.47 to 2.82 uM incubated for 24 hrs by Hoechst 33342 staining based fluorescence microscopic analysis. The settings on record: dose 0.47-2.82 µM. The format is functional, cell-based. In outline: as §3
The test system of series [11] is PANC-1. As to the kind of experiment: Synergistic cytotoxicity against human PANC-1 cells assessed as combination index at 1.88 uM incubated for 72 hrs in the presence of 94 uM gemcitabine by MTT assay. Format: functional.
Series [12] is described as follows: Toxicity in Balb/c mouse assessed as decrease in activity at 50 to 100 mg/kg, ip measured upto 24 hrs by Irwin test. The following applies: in vivo, dose 50-100 mg/kg. The format is organism-based. In outline: (§4)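 Irwin primary observation in female Balb/c mice aged 7–8 weeks, 3 per group. Single i.p. doses of 0.01, 0.1, 1, 5, 10, 50 and 100 mg kg−1 in 0.2% HPMC in saline; vehicle controls observed in parallel, non-blind. Standardized grid including rectal temperature and pupil diameter scored at 15, 30, 60, 120 and 180 min and 24 h, with continuous watch over 0–15 min.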

Series [13] can be described thus: Toxicity in Balb/c mouse assessed as piloerection at 50 to 100 mg/kg, ip measured upto 24 hrs by Irwin test. The format is organism-based. The following applies: in vivo, dose 50-100 mg/kg. In short, it runs like this:
as §4

Series [14] can be described thus: Toxicity in Balb/c mouse assessed as decreased reactivity to touch at 50 to 100 mg/kg, ip measured upto 24 hrs by Irwin test. The format is organism-based. The settings on record: in vivo, dose 50-100 mg/kg. In outline: as §4
Series [15] in a line: Toxicity in Balb/c mouse assessed as hypothermia at 50 to 100 mg/kg, ip measured upto 24 hrs by Irwin test. Format: organism-based. The following applies: in vivo, dose 50-100 mg/kg. In outline:
as §4

pIC50: −log10 of the molar value. Calls of active or inactive are those of the source. The rule behind the calls is not given here.

Broadly, the pIC50 is the IC50 on a negative log10 scale, so that one unit is a factor of ten. A word on the IC50: it is the concentration that gives 50% inhibition. Consider `CCOC(=O)[C@]12CCC(C)(C)C[C@H]1C1=CC[C@@H]3[C@@]4(C)C(C=O)=C[C@@](C)(CO)[C@@H]4CC[C@@]3(C)[C@]1(C)CC2`, for which the results for the CI in the series with PANC-1 [1] and with PANC-1 [11] were 0.75 and 0.79, respectively. Besides, the pIC50 is 6.29 with HT-29, 6.24 in the series on A-375, 6.24 in the series on SK-MEL-28 and 6.08 in the series with A549. In addition, the IC50 at 72 h in series [2] is 3.06 µM. Besides, the Activity in the series with PANC-1 [3] is listed as 1.1%; in the series with PANC-1 [5], 1.2%; with PANC-1 [7], 7.5%; in [12], “Toxic”; in [13], “Toxic”; in [14], “Toxic”. Besides, in series [15], the Activity entry was “Toxic”. The viability at 0.94 µM in the series with PANC-1 [4] was 90.4%. For the same compound, in the series with PANC-1 [6], the viability at 1.88 µM was determined as 87.3%. In addition, the viability at 2.82 µM with PANC-1 [8] worked out at 84.7%. Moreover, the outcome in the series with PANC-1 [9] and with PANC-1 [10] was inactive.
